High-throughput results deposited in PubChem BioAssay by The Scripps Research Institute Molecular Screening Center.
CHO parental Ca – counter-screen for OX1R antagonists: effect in parental CHO cells; parental CHO-K1, ATP-induced calcium, Fluo-8 fluorescence; inhibition, % at 5.6 µM; 0.63% of 330,000 active; AID 463079;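 active means inhibition above that plate's mean sample inhibition plus 3 SD, cut at about 26% in these data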;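 further: 0% = ATP-challenged DMSO wells and 100% = DMSO wells without ATP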
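Assay system: parental CHO cells; Read-out basis: percent inhibition of ATP-evoked calcium rise, normalized to controls; Benchmarks: ATP and no-ATP DMSO wells; Compound dosing: single nominal dose of 5.6 µM per compound; Signal: Fluo-8 calcium dye fluorescence; Also added: ATP as calcium-mobilizing challenge; Repeats: singlicate.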
CHO-K1 Ca antag – M1 antagonist counterscreen hit in parental CHO-K1 cells; 0.6% of 360,000 active; inhibition, % at 3 µM; ATP-induced calcium, Fluo-8 fluorescence;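 active means inhibition above a per-plate cutoff, the plate's mean sample inhibition plus 3 SD, cut at about 24% in these data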;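 further: 0% = DMSO plus EC80 ATP and 100% = DMSO alone without ATP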
OX1R antag-1 – human HCRTR1 antagonism | O43613 | 0.43% of 330,000 active | AID 434989 | CHO/OX1R cells, Fluo-8 calcium fluorescence, orexin A | inhibition, % at 5 µM;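 active means inhibition above its plate's threshold, mean inhibition of all tested compounds on the plate plus 3 SD, cut at about 37% in these data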;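 further: 0% = orexin A challenge wells and 100% = SB-334867-A antagonist wells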
Target sequence (O43613 whole entry, looked up): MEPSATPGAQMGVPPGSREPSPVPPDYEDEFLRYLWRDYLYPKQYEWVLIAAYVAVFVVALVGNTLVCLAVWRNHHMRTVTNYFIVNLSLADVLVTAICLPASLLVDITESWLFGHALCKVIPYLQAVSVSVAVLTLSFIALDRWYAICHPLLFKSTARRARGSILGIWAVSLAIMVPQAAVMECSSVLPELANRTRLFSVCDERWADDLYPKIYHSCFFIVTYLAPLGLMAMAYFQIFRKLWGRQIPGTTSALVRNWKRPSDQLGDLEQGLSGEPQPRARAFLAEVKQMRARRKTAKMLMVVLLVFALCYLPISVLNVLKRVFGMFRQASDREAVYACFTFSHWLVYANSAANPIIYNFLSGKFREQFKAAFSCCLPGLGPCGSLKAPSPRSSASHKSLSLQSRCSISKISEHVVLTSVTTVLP
M1 ag parental – nonselective activator or artifact in parental CHO-K1 cells; 0.48% of 360,000 active; AID 602248; Fluo-8 calcium fluorescence; scaled to maximal ATP response, vehicle zero; activation, % at 3 µM; in the data active means activation above about 15%;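 further: untransfected CHO-K1 host cells lacking M1 receptor as counterscreen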
OX1R antag-2 – blocks the human orexin 1 receptor; O43613; OX1R-expressing cells, FRET antagonist read-out; inhibition, % at 6.6 µM; 1.8% of 330,000 active; in the data active means inhibition mostly above about 38%, no sharp cut-off; inactive means mostly below about 40%;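 further: 0% = agonist challenge alone and 100% = reference antagonist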
CHO-K1 Ca PAM – counter-screen for M1 PAMs: effect in parental CHO-K1 cells | AID 602247 | 0.02% of 360,000 active | ATP EC20, Fluo-8 calcium fluorescence; 0% at ATP EC20, 100% at ATP max | activation, % at 3 µM;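 active means activation above the run cutoff, the mean activation of all test compounds plus 3 SD, cut at about 40% in these data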;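 further: peak over basal fluorescence ratio in a 140 s read after ATP addition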
* hit, by the source's call; / = no result shown. In the library only some 2.9% were active in any assay of this set; here they are far more common.

SMILES | CHO parental Ca | CHO-K1 Ca antag | OX1R antag-1 | M1 ag parental | OX1R antag-2 | CHO-K1 Ca PAM
CCOc1ccc(-c2cccc(NS(=O)(=O)c3cc([N+](=O)[O-])ccc3Cl)c2)nn1 | -29 | 6 | -41 | 0 | 30 | 0
O=C(Cn1nc(-c2ccc3c(c2)OCCO3)ccc1=O)Nc1ccc(-n2cnnn2)cc1 | 29* | -11 | 10 | 0 | 15 | 19
CC1CCC(NC(=O)C2CC(=O)N(c3ccc(Cl)cc3)C2)CC1 (stereo not drawn) | -10 | -5 | -13 | 1 | 31 | -14
Cc1ccccc1SCC(=O)OCC(=O)Nc1sccc1C(N)=O | 23 | 28* | 24 | 16* | 29 | 6
Cc1ccc(NC(=O)CSc2nnc(CNC(=O)c3c(F)cccc3Cl)o2)cc1 | -10 | 26* | -24 | 0 | 5 | -6
CCN(CC)C(=O)c1cccc(-c2csc(C(C)(NC(C)=O)c3ccccc3)n2)c1 (stereo not drawn) | / | -4 | / | 0 | / | 22
O=C(OCC(=O)N1CCC(c2ccccc2)=N1)c1ccc(Cl)s1 | -16 | -8 | 34 | 0 | 34* | 5
NC(=O)COC(=O)c1ccc(Cl)c(S(=O)(=O)N2CCCCCC2)c1 | -2 | -16 | -14 | 1 | 16 | 6
O=C(CCCn1c(SCc2ccccc2F)nc2ccccc2c1=O)NCC1CCCO1 (stereo not drawn) | -16 | -9 | -27 | 17* | 30 | 22
CC(=O)OCC(=O)Nc1ccc([N+](=O)[O-])cc1Cl | -7 | 19 | 1 | 0 | 38 | -11
COc1ccccc1-c1cc2nc(C)cc(C)n2n1 | -26 | -3 | 11 | 0 | 62* | 1
O=C(Nc1ccccc1)NC1CCS(=O)(=O)C1 (stereo not drawn) | -5 | -5 | -6 | 0 | -2 | 11
O=CN1N=C(c2ccccc2)CC1c1ccccc1[N+](=O)[O-] (stereo not drawn) | -6 | -1 | -20 | 0 | 15 | 15
CCOC(=O)c1cccc(C2=CC(=O)C[C@H](c3ccc(OC)cc3)C2)c1 | -28 | -16 | -16 | 0 | 4 | 16
O=C1/C(=C/c2ccc3c(c2)OCO3)SC(=S)N1CCC(=O)N(CCO)c1ccccc1 | / | 13 | / | 1 | / | -7
COC(=O)c1ccc(NC(=O)Nc2ccc(F)cc2)cc1 | 7 | 19 | 26 | 9 | 64 | 7
O=[N+]([O-])c1nn(-c2ccccc2)n(O)c1=NC1CCN(Cc2ccccc2)CC1 | 3 | 0 | -21 | 0 | 46* | 6
O=S(=O)(c1ccccc1)c1ccc(NCc2ccco2)cc1 | -11 | -17 | 5 | 3 | 6 | 8
CN(C)c1ccc(-c2nc3ccccc3c(=O)[nH]2)cc1 | -4 | -6 | 17 | 0 | 57* | 8
COc1cc(SC)ccc1C(=O)Nc1ccc2c(c1)OCCO2 | -11 | -10 | -14 | 17* | 14 | 20
CN1/C(=C\C(=O)COC(=O)c2ccc(O)c(O)c2)C(C)(C)c2ccccc21 | 50* | / | 40* | / | 12 | /
COc1ccc(-c2c(=O)n(OC)c3ccccc3[n+]2[O-])cc1OC | -7 | -12 | -17 | 0 | 44* | 5
COc1cccc(C(CC(=O)Nc2cccc3ccccc23)NC(=O)c2ccccc2)c1 (stereo not drawn) | -2 | -6 | -15 | 0 | 35* | -11
CC(Nc1ncnc2sccc12)c1ccccc1 (stereo not drawn) | 42* | 23 | 12 | 16* | 36 | 6
CSc1cccc(NC(N)=O)c1 | 7 | 1 | -9 | 0 | 1 | 3
Cc1ccc(NS(=O)(=O)c2ccc(C(=O)NCC(c3ccco3)N(C)C)cc2)cc1 (stereo not drawn) | -2 | 8 | 6 | 26* | -11 | 11
c1cc2[nH]snc2c2nc(C3CC3)nc12 | -10 | -11 | -10 | 0 | 46* | 10
Cc1cc(C(=O)N/N=C/c2ccc(-c3ccccc3Cl)o2)n[nH]1 | -18 | 19 | 4 | 1 | 70* | -14
